Measurements as given in ChEMBL document CHEMBL1909521, “A class of novel N-(1-methyl-β-carboline-3-carbonyl)-N'-(aminoacid-acyl)-hydrazines: aromatization leaded design, synthesis, in vitro anti-platelet aggregation/in vivo anti-thrombotic evaluation and 3D QSAR analysis” (Eur J Med Chem, 2011).
Where a name gives a salt, the structure may show the parent alone.

Tests used:
[1] = Antiaggregatory activity in pig platelets assessed as inhibition of platelet-activating factor-induced platelet aggregation after 5 mins; assay type: functional, cell-based; details: Sus scrofa
Outline: (§1)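 Pig blood (6 pigs) was spun at 1000 rpm for 10 min to give PRP, then 1500 rpm for 10 min to give PPP. PRP was adjusted to 2×10^8 platelets/ml with autologous PPP. Compound (final 100 µM to 0.001 µM, diluted in NS) or NS was added before agonist: ADP 10 µM, AA 350 µM or PAF 0.1 µM final. Aggregation was read optically at 37 °C for 5 min, in sixplicate. IC50 came from the concentration–inhibition curve.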

[2] = Antiaggregatory activity in pig platelets assessed as inhibition of adenosine diphosphate-induced platelet aggregation after 5 mins; assay type: functional, cell-based; details: Sus scrofa; outline: as §1
[3] = Antiaggregatory activity in pig platelets assessed as inhibition of arachidonic acid-induced platelet aggregation after 5 mins; assay type: functional, cell-based; details: Sus scrofa; outline: as §1
[4] = test system: Rattus norvegicus; assay: Antithrombotic activity in Wister rat assessed as reduction of thrombus weight at 1 nmol/kg, po (reference value: 31.87 +/- 1.71 mg); assay type: functional
[5] = test system: Rattus norvegicus; assay: Antithrombotic activity in Wister rat assessed as reduction of thrombus weight at 10 nmol/kg, po (reference value: 31.87 +/- 1.71 mg); assay type: functional
[6] = test system: Rattus norvegicus; assay: Antithrombotic activity in Wister rat assessed as reduction of thrombus weight at 10 nmol/kg, po (reference value: 28.21 +/- 1.11 mg); assay type: functional
[7] = Antiplatelet activity in rabbit platelets assessed as inhibition of collagen-induced platelet aggregation; assay type: functional, cell-based; details: Oryctolagus cuniculus

SMILES | IC50 [1] [µM] | IC50 [2] [µM] | IC50 [3] [µM] | Activity [4] [mg] | Activity [5] [mg] | Activity [6] [mg] | IC50 [7] [µM]
Cc1nc(C(=O)NNC(=O)[C@@H](N)CCCCN)cc2c1[nH]c1ccccc12 | 52.9 | 58.9 | 4.1 | 23.3 |  |  | 
Cc1nc(C(=O)NNC(=O)[C@@H](N)[C@@H](C)O)cc2c1[nH]c1ccccc12 | 20.9 | 24.8 | 5.2 | 23.65 |  |  | 
CC[C@H](C)[C@H](NC(=O)OC(C)(C)C)C(=O)NNC(=O)c1cc2c([nH]c3ccccc32)c(C)n1 | 1.4 | 51.1 | 2.4 |  | 23.3 | 20.62 | 
Cc1nc(C(=O)NN)cc2c1[nH]c1ccccc12 | 92.8 | 110 | 32.9 |  | 26.66 |  | 
Cc1nc(C(=O)NNC(=O)[C@@H](N)CCC(=O)OCc2ccccc2)cc2c1[nH]c1ccccc12 | 64.3 | 58.9 | 2.3 | 18.8 |  |  | 
Cc1nc(C(=O)NNC(=O)[C@@H](N)CC(=O)OCc2ccccc2)cc2c1[nH]c1ccccc12 | 52.9 | 81.7 | 3.7 | 23.23 |  |  | 
Cc1nc(C(=O)NNC(=O)[C@@H](N)CO)cc2c1[nH]c1ccccc12 | 52.9 | 50.9 | 9 | 24.78 |  |  | 
Cc1nccc2c1[nH]c1cc(O)ccc12 [HARMOL HYDROCHLORIDE] |  |  |  |  |  |  | 130
Cc1nc(C(=O)NNC(=O)CNC(=O)OC(C)(C)C)cc2c1[nH]c1ccccc12 | 348 | 722 | 20.7 |  | 26.83 | 23.74 | 
CSCC[C@H](N)C(=O)NNC(=O)c1cc2c([nH]c3ccccc32)c(C)n1 | 13.4 | 58.9 | 4.7 | 23.43 |  |  | 
Cc1nc(C(=O)NNC(=O)[C@H](Cc2cn(C(=O)OC(C)(C)C)cn2)NC(=O)OC(C)(C)C)cc2c1[nH]c1ccccc12 | 7.7 | 94.6 | 4.8 |  | 21.32 | 18.87 | 
Cc1nc(C(=O)NNC(=O)[C@@H](N)Cc2cnc[nH]2)cc2c1[nH]c1ccccc12 | 42.5 | 25.7 | 0.2 | 18.1 |  |  | 
Cc1nc(C(=O)NNC(=O)[C@H](CO)NC(=O)OC(C)(C)C)cc2c1[nH]c1ccccc12 | 119 | 276 | 19.9 |  | 21.1 | 18.67 | 
c1ccc2c(c1)[nH]c1cnccc12 [NORHARMANE] |  |  |  |  |  |  | 130
Cc1nc(C(=O)NNC(=O)CN)cc2c1[nH]c1ccccc12 | 52.9 | 53.3 | 5.2 | 23.7 |  |  | 
CSCC[C@H](NC(=O)OC(C)(C)C)C(=O)NNC(=O)c1cc2c([nH]c3ccccc32)c(C)n1 | 52.9 | 417 | 21.7 |  | 20.96 | 18.55 | 
Cc1nc(C(=O)NNC(=O)[C@@H](N)CC(C)C)cc2c1[nH]c1ccccc12 | 1.1 | 23 | 8.2 | 24.49 |  |  | 
Cc1nc(C(=O)NNC(=O)[C@@H](N)Cc2ccc(O)cc2)cc2c1[nH]c1ccccc12 | 37.4 | 74.6 | 1.7 | 18.56 |  |  | 
CC1=NCCc2c1[nH]c1cc(O)ccc21 [HARMALOL] |  |  |  |  |  |  | 130

SMILES | IC50 [1] [µM] | IC50 [2] [µM] | IC50 [3] [µM] | Activity [4] [mg] | Activity [5] [mg] | Activity [6] [mg] | IC50 [7] [µM]
Cc1nc(C(=O)NNC(=O)[C@H](CCC(=O)OCc2ccccc2)NC(=O)OC(C)(C)C)cc2c1[nH]c1ccccc12 | 362 | 524 | 6.3 |  | 22.2 | 19.65 | 
Cc1nc(C(=O)NNC(=O)[C@H](C)NC(=O)OC(C)(C)C)cc2c1[nH]c1ccccc12 | 162 | 118 | 20 |  | 22.67 | 20.06 | 
Cc1nc(C(=O)NNC(=O)[C@H](CCCCNC(=O)OC(C)(C)C)NC(=O)OC(C)(C)C)cc2c1[nH]c1ccccc12 | 106 | 321 | 3.4 |  | 22.32 | 19.75 | 
Cc1nccc2c1[nH]c1ccccc12 [HARMAN] |  |  |  |  |  |  | 130
Cc1nc(C(=O)NNC(=O)[C@@H]2CCCN2C(=O)OC(C)(C)C)cc2c1[nH]c1ccccc12 | 134 | 166 | 20.6 |  | 23.04 | 20.39 | 
Cc1nc(C(=O)NNC(=O)[C@@H](N)CC(N)=O)cc2c1[nH]c1ccccc12 | 39.7 | 65.8 | 6.2 | 23.97 |  |  | 
Cc1nc(C(=O)NNC(=O)[C@@H]2CCCN2)cc2c1[nH]c1ccccc12 | 44.5 | 48.7 | 5.8 | 24.37 |  |  | 
Cc1nc(C(=O)NNC(=O)[C@@H](N)Cc2c[nH]c3ccccc23)cc2c1[nH]c1ccccc12 | 19.3 | 28.9 | 8.7 | 24.56 |  |  | 
Cc1nc(C(=O)NNC(=O)[C@@H](NC(=O)OC(C)(C)C)[C@@H](C)O)cc2c1[nH]c1ccccc12 | 31.9 | 531 | 4.7 |  | 22.87 | 20.24 | 
COc1ccc2c3c([nH]c2c1)C(C)=NCC3 [HARMALINE] |  |  |  |  |  |  | 130
Cc1nc(C(=O)NNC(=O)[C@H](CC(C)C)NC(=O)OC(C)(C)C)cc2c1[nH]c1ccccc12 | 1.2 | 31.6 | 3.2 |  | 23.8 | 21.06 | 
COc1ccc2c(c1)[nH]c1c(C)nccc12 [HARMINE] |  |  |  |  |  |  | 130
Cc1nc(C(=O)NNC(=O)[C@H](CC(N)=O)NC(=O)OC(C)(C)C)cc2c1[nH]c1ccccc12 | 507 | 609 | 19.7 |  | 24.14 | 21.36 | 
Cc1nc(C(=O)NNC(=O)[C@@H](NC(=O)OC(C)(C)C)C(C)C)cc2c1[nH]c1ccccc12 | 50 | 156 | 3.7 |  | 24.01 | 24.01 | 
Cc1nc(C(=O)NNC(=O)[C@H](Cc2ccc(O)cc2)NC(=O)OC(C)(C)C)cc2c1[nH]c1ccccc12 | 12.7 | 152 | 13 |  | 23.73 | 21 | 
Cc1nc(C(=O)NNC(=O)[C@H](Cc2c[nH]c3ccccc23)NC(=O)OC(C)(C)C)cc2c1[nH]c1ccccc12 | 4.3 | 21.7 | 0.6 |  | 21.52 | 19.04 | 
CC[C@H](C)[C@H](N)C(=O)NNC(=O)c1cc2c([nH]c3ccccc32)c(C)n1 | 5.6 | 74 | 3.6 | 23.12 |  |  | 
Cc1nc(C(=O)NNC(=O)[C@H](CC(=O)OCc2ccccc2)NC(=O)OC(C)(C)C)cc2c1[nH]c1ccccc12 | 196 | 117 | 5.2 |  | 21.44 | 18.97 | 
Cc1nc(C(=O)NNC(=O)[C@H](C)N)cc2c1[nH]c1ccccc12 | 47.4 | 58.9 | 6.7 | 24.39 |  |  | 
